Measured values reported in ChEMBL document CHEMBL1135830, “NMR-based modification of matrix metalloproteinase inhibitors with improved bioavailability” (J Med Chem, 2002).

Test system: Rattus norvegicus
Test: Bioavailability after peroral administration at 30 mg/kg against Stromelysin in rat
Type: ADME, organism-based
Conditions: not given
Method in brief: (§1)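 Rats (4 per compound, across two studies) dosed orally at 30 mg/kg in hydroxypropyl methyl cellulose. Tail-vein blood drawn at intervals over 7 h, deproteinated with 2 volumes methanol containing 0.1% acetic acid. Drug level in the extract quantified by bioassay against recombinant stromelysin.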

SMILES | IC50 [µM]
N#Cc1ccc(-c2ccc(OCCOc3ccc4ccccc4c3C(=O)NO)cc2)cc1 | 0.34
N#Cc1ccc(-c2ccc(OCCC(=O)NO)cc2)cc1 | 0.057

Target: T1, Stromelysin-1 (Homo sapiens, UniProt P08254)
T1 sequence (P08254 whole entry): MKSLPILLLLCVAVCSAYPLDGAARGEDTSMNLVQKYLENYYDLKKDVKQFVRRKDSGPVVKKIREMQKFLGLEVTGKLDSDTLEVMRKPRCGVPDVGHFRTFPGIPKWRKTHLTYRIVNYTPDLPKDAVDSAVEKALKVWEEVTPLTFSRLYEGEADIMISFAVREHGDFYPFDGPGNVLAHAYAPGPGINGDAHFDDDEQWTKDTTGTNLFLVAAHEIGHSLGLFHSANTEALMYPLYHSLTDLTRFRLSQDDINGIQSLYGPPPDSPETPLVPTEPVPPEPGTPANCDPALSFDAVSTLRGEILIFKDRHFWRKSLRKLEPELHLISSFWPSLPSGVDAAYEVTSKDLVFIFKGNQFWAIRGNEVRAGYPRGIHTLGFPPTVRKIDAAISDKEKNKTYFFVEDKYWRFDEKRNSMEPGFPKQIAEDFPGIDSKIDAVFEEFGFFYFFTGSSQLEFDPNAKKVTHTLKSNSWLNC
Test: Inhibition of Stromelysin (MMP-3)
Design: species or system Rattus norvegicus
Conditions: not given

SMILES | IC50 [µM]
COc1ccc(-c2ccc(S(=O)(=O)NCCc3ccc4ccccc4c3C(=O)NO)cc2)cc1 | 10
N#CCc1cccc(-c2ccc(S(=O)(=O)CCOc3ccc4ccccc4c3C(=O)NO)cc2)c1 | 0.062
N#Cc1ccc(-c2ccc(OCc3ccc4ccccc4c3C(=O)NO)cc2)cc1 | > 10
O=C(NO)c1cccc2ccccc12 | 50
N#Cc1ccc(-c2ccc(OCCCOc3ccc4ccccc4c3C(=O)NO)cc2)cc1 | 10

Target: T1, Stromelysin-1
Test: Binding to stromelysin (MMP-3) in the presence of 1-Napthohydroxamate
Design: species or system Rattus norvegicus
Conditions: not given
Method in brief: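 Catalytic domain of stromelysin (residues 81-256), uniformly ¹⁵N-labeled, at 0.3 mM in H₂O/D₂O (9/1) with 50 mM Tris pH 7.0, 20 mM CaCl₂ and 0.05% sodium azide. Compounds were added from perdeuterated DMSO solutions. Binding was detected as changes in sensitivity-enhanced ¹⁵N HSQC spectra (500 MHz), recorded with and without compound.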

SMILES | Kd [µM]
N#Cc1ccc(-c2ccc(O)cc2)cc1 | < 50
Oc1ccc(-c2ccc(O)cc2)cc1 | 150
c1ccc(-c2ccncc2)cc1 | 900

Target: T1, Stromelysin-1
Test: Binding to stromelysin (MMP-3) in the presence of acetohydroxamic acid
Design: species or system Rattus norvegicus
Conditions: not given
Method in brief: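 Uniformly 15N-labeled stromelysin catalytic domain (residues 81-256) at 0.3 mM in 50 mM Tris, pH 7.0, H2O/D2O 9/1, with 20 mM CaCl2 and 0.05% sodium azide. Sensitivity-enhanced 15N HSQC spectra were recorded at 500 MHz with and without compound added in perdeuterated DMSO. Binding was read from changes in the HSQC spectrum.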

SMILES | Kd [µM]
N#Cc1ccc(-c2ccc(O)cc2)cc1 | < 50

Target: T1, Stromelysin-1
Test: Binding to stromelysin (MMP-3) in place of acetohydroxamic acid.
Design: species or system Rattus norvegicus
Conditions: not given
Method in brief: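 Binding detected by sensitivity-enhanced 15N HSQC on uniformly 15N-labeled stromelysin catalytic domain (residues 81-256), 0.3 mM protein in H2O/D2O 9:1 Tris buffer 50 mM pH 7.0, 20 mM CaCl2, 0.05% sodium azide. Ligands added from perdeuterated DMSO, screened at 25.0 mM each; spectra with versus without compound compared for shifts at 500 MHz.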

SMILES | Kd [µM]
SCc1cccs1 | 150
O=C(O)CCS [MERCAPTOPROPIONIC ACID] | 3000
O=C(CC(=O)C(F)(F)F)c1ccccc1 | > 25000
CCOC(=O)NO [ETHYL HYDROXYCARBAMATE] | > 25000
CCOC(=O)CC(=O)C(F)(F)F | > 25000
O=C(O)c1ccccc1O [SALICYLIC ACID] | > 25000
CC(=O)c1ccccn1 | > 25000
NC(=O)NO [HYDROXYUREA] | > 25000
NC(=O)c1ccccc1O [SALICYLAMIDE] | > 25000
O=C(NO)c1cccc2ccccc12 | 50
O=C(NO)c1ccccc1 [BENZOHYDROXAMATE] | 7000

Test system: not listed separately
Test: Half-life period was determined
Type: ADME
Conditions: not given
Method in brief: as §1

SMILES | half-life [h]
N#Cc1ccc(-c2ccc(OCCOc3ccc4ccccc4c3C(=O)NO)cc2)cc1 | 2

Test system: not listed separately
Test: Cmax was determined
Type: ADME, organism-based
Conditions: in vivo
Method in brief: as §1

SMILES | Cmax [µM]
N#Cc1ccc(-c2ccc(OCCOc3ccc4ccccc4c3C(=O)NO)cc2)cc1 | 28
